Calls of active or inactive are those of the source. No cut-off for these calls is given here.
How the values were obtained:
Huh-7 = assay: Cytotoxicity against human HuH7 cells at 10 uM after 24 hrs by WST-1 assay; format: cell-based; settings: huh-7, 24 h
Summary of the method: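 Huh7 cells were incubated 24 h with 10 µM of each compound before cell viability was assessed.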

Hepatitis C virus [1] = assay: Antiviral activity against HCV pseudo-particle infected in human HuH7 cells assessed as inhibition of HCV pseudo particles entry at 10 uM preincubated for 1 hr followed by viral infection and measured after 72 hrs by bright-glo luciferase reporter gene assay; format: functional, organism-based; settings: Hepacivirus hominis
Summary of the method: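 Huh7 cells were pretreated with 10 µM compound for 1 h. They were then infected with HCV pseudo-particles for 3 h in the compound's presence. Entry was detected 72 h post infection; bafilomycin served as the positive control.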

Hepatitis C virus [2] = assay: Antiviral activity against HCV sub-genomic replicon infected in human Huh7 cells at 10 uM added immediately with viral infection and measured after 24 hrs by bright-glo luciferase reporter gene assay relative to control; format: functional
Summary of the method: (§1)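 Huh7 cells were electroporated with HCV subgenomic replicon RNA. Compound at 10 µM was added either immediately at seeding or after 24 h to let replication establish. Luciferase was measured after 24 h of treatment.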

Hepatitis C virus [3] = assay: Antiviral activity against HCV sub-genomic replicon infected in human Huh7-J20 cells after 24 hrs by bright-glo luciferase reporter gene assay; format: functional, organism-based
Summary of the method: (§2)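 Subgenomic replicon RNA was electroporated into cells, which were exposed for 24 h to a dose range from 30 µM in 1:3 dilutions. Replication was read by luciferase, with cell viability measured alongside.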

[4] = Cytotoxicity against human Huh7-J20 cells infected with HCV sub-genomic replicon assessed as reduction in cell viability up to 30 uM after 24 hrs by WST-1 assay; format: cell-based; summary of the method: as §2
[5] = Cytotoxicity against human Huh7-J20 cells infected with HCV JFH-1 after 72 hrs by WST-1 assay; format: cell-based
Summary of the method: (§3)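 HCVcc (JFH-1 clone) inoculated onto Huh7-J20 cells for 3 h. Infected cells were then exposed for 72 h to a dose range starting at 30 µM with 1:3 serial dilutions. Viral replication was read after harvest, and cell viability was measured in parallel.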

Hepatitis C virus [6] = assay: Antiviral activity against HCV JFH-1 infected in human Huh7-J20 cells after 72 hrs by SEAP based assay; format: functional, organism-based, Hepacivirus hominis; settings: JFH-1, Huh7-J20, 72 h; summary of the method: as §3
Hepatitis C virus [7] = assay: Antiviral activity against HCV sub-genomic replicon infected in human Huh7 cells at 10 uM added 24 hrs after viral infection and measured after 24 hrs by bright-glo luciferase reporter gene assay relative to control; format: functional, Hepacivirus hominis; summary of the method: as §1
Hepatitis C virus [8] = assay: Antiviral activity against HCV sub-genomic replicon infected in human Huh7 cells after 2 to 24 hrs by bright-glo luciferase reporter gene assay; format: functional, organism-based; settings: Hepacivirus hominis
Summary of the method: (§4)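 Time course: Huh7 cells were transfected with HCV replicon RNA (wild-type subgenomic or replication-defective GND) and seeded in the presence of compound. Replication/translation signal was read at 2, 4, 8 and 24 h post transfection and compared with untreated cells at each time point.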

Hepatitis C virus [9] = assay: Antiviral activity against HCV replication defective replicon infected in human Huh7 cells after 2 to 8 hrs by bright-glo luciferase reporter gene assay; format: functional, organism-based; settings: Hepacivirus hominis; summary of the method: as §4
Hepatitis C virus [10] = assay: Antiviral activity against HCV replicon infected in human Huh7-J17 cells after 24 hrs by bright-glo luciferase reporter gene assay relative to control; format: functional, Hepacivirus hominis
Hepatitis C virus [11] = assay: Antiviral activity against HCV replicon infected in human Huh7 cells assessed as reduction in NS5A level after 8 to 24 hrs by Western blot analysis; format: functional, organism-based; settings: Hepacivirus hominis
Summary of the method: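 After transfection with HCV replicon RNA, Huh7 cells were treated immediately for 8 or 24 h. Lysates were probed by western blot for NS5A and for unprocessed polyprotein.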

[12] = tested on: Internal ribosome entry site (IRES); assay: Inhibition of HCV IRES transfected in human Huh7 cells assessed as inhibition of IRES-mediated translation after 24 hrs by dual luciferase reporter gene assay relative to control; format: cell-based; settings: Hepacivirus hominis; dose or concentration not given here
Summary of the method: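 Huh7 cells were co-transfected with a plasmid for firefly luciferase driven by the HCV IRES and a plasmid for Renilla luciferase under the TK promoter, used to normalise transfection efficiency. Cells were exposed to compound for 24 h, then assayed by dual luciferase.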

Hepatitis C virus [13] = assay: Antiviral activity against HCV replicon infected in human Huh7 cells after 8 to 24 hrs by Western blot analysis; settings: Hepacivirus hominis

For `N=C(NCCCCCCCCNC(=N)NCc1ccccc1)NCc1ccccc1`, which Activity (Huh-7) is on record?
The Activity was “Non-Toxic”.

What about the Activity (Hepatitis C virus [1]) of the same compound?
Its Activity is “inactive”.

And the Activity (Hepatitis C virus [2]; Hepacivirus hominis)?
Its Activity is “inactive”.

Which results are given for `C=CCNC(=O)NC(=N)NCCCCN`?
Activity (Huh-7): Non-Toxic; Activity (Hepatitis C virus [1]): inactive; Activity (Hepatitis C virus [2]; Hepacivirus hominis): inactive

For `C=CCNC(=O)NC(=N)NCCCN(C)CCCCN(C)CCCNC(=N)NC(=O)NCC=C`, which Activity (Huh-7) is on record?
The Activity was “Non-Toxic”.

And the Activity (Hepatitis C virus [1])?
The Activity was “inactive”.

What about the Activity (Hepatitis C virus [2]; Hepacivirus hominis) of the same compound?
The Activity was “inactive”.

For `C=CCNC(=O)NC(=N)NCCCCNCCCNC(=N)NC(=O)NCC=C`, which Activity (Huh-7) is on record?
The Activity was “Non-Toxic”.

And the Activity (Hepatitis C virus [1])?
Its Activity is “inactive”.

And the Activity (Hepatitis C virus [2]; Hepacivirus hominis)?
Its Activity is “inactive”.

Which results are given for `C=CCNC(=O)NC(=N)NCCCCNC(=N)NC(=O)NCC=C`?
Activity (Huh-7): Non-Toxic; Activity (Hepatitis C virus [1]): inactive; Activity (Hepatitis C virus [2]; Hepacivirus hominis): inactive

Which Activity (Huh-7) does the source give for `C=CCNC(=N)NCCCCCCNCCCCCCNC(=N)NCC=C` here?
The Activity was “Non-Toxic”.

And the Activity (Hepatitis C virus [1])?
The Activity was “inactive”.

And the Activity (Hepatitis C virus [2]; Hepacivirus hominis)?
The Activity was “inactive”.

Which results are given for `C=CCNC(=O)NC(=N)NCCCNCCCCNCCCNC(=N)NC(=O)NCC=C`?
Activity (Huh-7): Non-Toxic; Activity (Hepatitis C virus [1]): inactive; Activity (Hepatitis C virus [2]): 90%; Activity (Hepatitis C virus [3]; Hepacivirus hominis): Dose-dependent effect; IC50 (Hepatitis C virus [3]; Huh7-J20, 24 h): 2.65 µM; Activity [4]: Non-Toxic; CC50 at 72 h [5]: 81.1 µM; IC50 (Hepatitis C virus [6]): 12.3 µM; Activity (Hepatitis C virus [7]): 45%; Activity (Hepatitis C virus [8]): Active; Activity (Hepatitis C virus [9]): Active; Activity (Hepatitis C virus [10]): 45%; Activity (Hepatitis C virus [11]): Active; inhibition [12]: 40%; Activity (Hepatitis C virus [13]): Active

With `C=CCNC(=N)NCCCCCCCCNC(=N)NCC=C` as the compound, how does the Activity (Huh-7) read?
The Activity was “Non-Toxic”.

What about the Activity (Hepatitis C virus [1]) of the same compound?
The Activity was “inactive”.

What about the Activity (Hepatitis C virus [2]; Hepacivirus hominis) of the same compound?
The Activity was “inactive”.

For `C=CCNC(=O)NC(=N)NCCCCNC(=O)c1ccccc1`, which Activity (Huh-7) is on record?
Its Activity is “Non-Toxic”.

What about the Activity (Hepatitis C virus [1]) of the same compound?
The Activity was “inactive”.

What about the Activity (Hepatitis C virus [2]; Hepacivirus hominis) of the same compound?
Its Activity is “inactive”.

For `CO/C1=C\C(C)=C\[C@@H](C)[C@@H](O)[C@@H](C)C/C(C)=C/C=C/[C@H](OC)[C@@H]([C@@H](C)[C@@H](O)[C@H](C)[C@@]2(O)C[C@@H](O)[C@H](C)[C@@H](C(C)C)O2)OC1=O`, which Activity (Hepatitis C virus [1]) is on record?
Its Activity is “Active”.

Which Activity (Huh-7) does the source give for `C#CCNC(=N)NCCCCCCNCCCCCCNC(=N)NCC#C` here?
The Activity was “Non-Toxic”.

And the Activity (Hepatitis C virus [1])?
Its Activity is “inactive”.

What about the Activity (Hepatitis C virus [2]; Hepacivirus hominis) of the same compound?
The Activity was “inactive”.

Source: ChEMBL document CHEMBL4422648, “Synthesis, biological evaluation and mode of action studies of novel amidinourea inhibitors of hepatitis C virus (HCV)” (Bioorg Med Chem Lett, 2019)
